Assay results taken from ChEMBL document CHEMBL4049400, “Aldehyde Oxidase Mediated Metabolism in Drug-like Molecules: A Combined Computational and Experimental Study” (J Med Chem, 2017).

Assays:
Aldehyde oxidase [1] = target: T1, Aldehyde oxidase (Homo sapiens, UniProt Q06278); experiment: Drug metabolism in human liver cytosol assessed as as AOX-mediated quinolone group metabolism at 10 uM after 30 mins by UPLC/Q-TOF MS analysis; type: ADME; conditions: 0.5 h
T1 sequence (Q06278 whole entry): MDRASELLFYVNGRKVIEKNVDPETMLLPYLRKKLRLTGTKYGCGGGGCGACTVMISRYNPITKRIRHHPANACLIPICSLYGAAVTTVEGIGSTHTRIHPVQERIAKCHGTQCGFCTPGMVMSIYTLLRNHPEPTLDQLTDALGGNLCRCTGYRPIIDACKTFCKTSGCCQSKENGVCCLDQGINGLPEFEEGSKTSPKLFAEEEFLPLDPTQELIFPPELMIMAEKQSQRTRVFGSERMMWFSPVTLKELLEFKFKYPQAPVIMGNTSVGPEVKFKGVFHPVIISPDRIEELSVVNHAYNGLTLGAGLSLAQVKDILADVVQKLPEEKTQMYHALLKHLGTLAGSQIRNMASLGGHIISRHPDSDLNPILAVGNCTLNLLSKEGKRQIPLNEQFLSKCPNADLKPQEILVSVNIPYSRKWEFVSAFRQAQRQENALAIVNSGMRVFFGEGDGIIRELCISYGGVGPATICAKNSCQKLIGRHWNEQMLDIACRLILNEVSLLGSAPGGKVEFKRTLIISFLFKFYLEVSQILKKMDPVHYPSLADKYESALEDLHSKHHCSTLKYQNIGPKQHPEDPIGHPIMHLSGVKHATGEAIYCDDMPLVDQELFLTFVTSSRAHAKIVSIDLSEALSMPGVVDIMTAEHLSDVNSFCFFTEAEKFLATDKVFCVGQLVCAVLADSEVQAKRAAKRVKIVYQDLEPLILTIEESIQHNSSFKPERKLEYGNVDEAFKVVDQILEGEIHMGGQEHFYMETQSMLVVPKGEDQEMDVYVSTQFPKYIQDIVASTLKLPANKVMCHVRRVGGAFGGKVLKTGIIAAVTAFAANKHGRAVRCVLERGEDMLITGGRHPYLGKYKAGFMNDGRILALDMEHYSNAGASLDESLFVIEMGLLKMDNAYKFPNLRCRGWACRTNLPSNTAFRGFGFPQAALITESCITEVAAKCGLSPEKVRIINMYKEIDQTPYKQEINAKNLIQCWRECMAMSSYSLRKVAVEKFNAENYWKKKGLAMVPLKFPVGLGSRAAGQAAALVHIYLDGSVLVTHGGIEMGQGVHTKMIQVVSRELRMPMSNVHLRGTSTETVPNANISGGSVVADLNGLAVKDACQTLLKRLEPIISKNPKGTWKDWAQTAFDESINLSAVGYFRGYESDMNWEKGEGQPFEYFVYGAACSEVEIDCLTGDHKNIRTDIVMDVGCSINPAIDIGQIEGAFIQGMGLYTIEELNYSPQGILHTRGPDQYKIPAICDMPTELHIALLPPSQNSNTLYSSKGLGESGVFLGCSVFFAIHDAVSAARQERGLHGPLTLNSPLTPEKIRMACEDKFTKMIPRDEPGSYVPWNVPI
Procedure, shortened: (§1)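 Pooled human liver cytosol, 0.5 mg/mL protein, in 100 mM potassium phosphate pH 7.4; 3 min preincubation at 37 °C, then 10 μM substrate (final; DMSO 0.1% v/v). Quenched after 30 min with equal volume ice-cold acetonitrile, centrifuged, supernatant run by UPLC/Q-TOF MS in positive ion mode. Controls without substrate or with inactivated enzyme; duplicate incubations.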

Aldehyde oxidase [2] = target: T1, Aldehyde oxidase; experiment: Drug metabolism in human liver cytosol assessed as AOX-mediated 2-fluoro-N-methyl-4-(3-oxo-7-(quinolin-7-ylmethyl)-3,4-dihydroimidazo[1,2-b][1,2,4]triazin-2-yl)benzamide metabolite formation by measuring LC-MS peak area of the metabolite at 10 uM after 30 mins in presence of menadione by UPLC/Q-TOF MS analysis; type: ADME; conditions: 0.5 h
Procedure, shortened: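 Human liver cytosol (0.5 mg/mL protein) in 100 mM phosphate buffer preincubated 10 min at 37 °C with 100 μM menadione (DMSO 0.2% v/v final), then 10 μM substrate (final) added. Stopped at 30 min with equal volume ice-cold acetonitrile; metabolites detected by UPLC/Q-TOF MS. Inhibitor-free controls run alongside; duplicate incubations.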

Aldehyde oxidase [3] = target: T1, Aldehyde oxidase; experiment: Drug metabolism in human liver cytosol assessed as AOX-mediated 2-fluoro-N-methyl-4-(3-oxo-7-(quinolin-7-ylmethyl)-3,4-dihydroimidazo[1,2-b][1,2,4]triazin-2-yl)benzamide metabolite formation by measuring LC-MS peak area of the metabolite at 10 uM after 30 min by UPLC/Q-TOF MS analysis; type: ADME; conditions: 0.5 h; procedure, shortened: as §1
[4] = Retention time of the compound by UPLC/Q-TOF MS analysis
Procedure, shortened: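 HSS T3 column (1.8 μm, 100 × 2.1 mm) at 45 °C, 0.4 mL/min. Mobile phase: 5 mM ammonium acetate with 0.1% formic acid (A) and acetonitrile (B). Gradient 10% B for 1 min, to 65% B over 6 min, to 99% B over 0.5 min, held 1.5 min, back to 10% B. Positive-ion Q-TOF detection, m/z 80–1000.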

Aldehyde oxidase [5] = target: T1, Aldehyde oxidase; experiment: Drug level in human liver cytosol treated with capmatinib assessed as AOX-mediated metabolite formation at 10 uM after 30 min by UPLC/Q-TOF MS analysis; type: ADME; conditions: 0.5 h; procedure, shortened: as §1
Aldehyde oxidase [6] = target: T1, Aldehyde oxidase; experiment: Drug metabolism in human liver cytosol assessed as AOX-mediated oxidative metabolite formation by measuring decrease in the liquid chromatography-mass spectrometry peak at 10 uM after 30 min by UPLC/Q-TOF MS analysis; type: ADME; conditions: 0.5 h; procedure, shortened: as §1

Row | Drug metabolism (Aldehyde oxidase [1]) | Drug metabolism (Aldehyde oxidase [6]) | SMILES | other results
1 | Metabolite_Detected | – | Cn1cc(-c2ccc3nnc(C(F)(F)c4ccc5ncccc5c4)n3n2)cn1 [JNJ-38877605] | –
2 | – | – | CNC(=O)c1ccc(-c2nn3c(Cc4ccc5ncccc5c4)cnc3[nH]c2=O)cc1F | Drug metabolism (Aldehyde oxidase [2]): 3220; Drug metabolism (Aldehyde oxidase [3]): 136000; Retention time [4]: 3.63 min; Drug metabolism (Aldehyde oxidase [5]): Metabolite_Detected
3 | – | Metabolite_Detected | CNC(=O)c1ccc(-c2cnc3ncc(Cc4ccc5ncccc5c4)n3n2)cc1F [CAPMATINIB] | –
4 | Metabolite_Detected | – | Cn1cc(-c2ccc3nnc(Sc4ccc5ncccc5c4)n3n2)cn1 [SGX-523] | –
5 | Metabolite_Detected | Metabolite_Detected | OCCn1cc(-c2cnc3nnn(Cc4ccc5ncccc5c4)c3n2)cn1 [PF-04217903] | –
6 | – | Metabolite_Detected | Cn1cc(-c2ccc3ncc(Cc4ccc5ncccc5c4)n3n2)cn1 | –
